About 170 (0.085%) of roughly 200,000 compounds were called active. Only a selection was taken, and actives are over-represented in it overall. Unmarked numbers belong to inactive results.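 How the source made its calls: active means inhibition above 40% at the single screening dose; inactive means the rest.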
target: DNA repair protein RAD51 homolog 1 (Homo sapiens) (UniProt Q06609); experiment: human RAD51 strand exchange inhibitors, primary screen, biochemical, fluorescence (AID 1385); details: hRad51 DNA strand exchange, fluorescence dequenching; at 10 µM; stronger effect = higher value;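 further: 0% = DMSO control wells and 100% = blanks with heterologous ssDNA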
Outline: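 Assay system: Human Rad51 nucleoprotein filaments preassembled on unlabelled ssDNA | Reagent: Donor/quencher-labelled 47-bp dsDNA substrate | Doses: One concentration, 10 µM final | Times: 37 °C 15-min filament assembly, 30-min compound preincubation, 15-min exchange | Technique: Fluorescein emission 520 nm, excitation 485 nm | Benchmarks: Plate control and blank wells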

Sequence of DNA repair protein RAD51 homolog 1 (Homo sapiens) (Q06609 whole entry, looked up): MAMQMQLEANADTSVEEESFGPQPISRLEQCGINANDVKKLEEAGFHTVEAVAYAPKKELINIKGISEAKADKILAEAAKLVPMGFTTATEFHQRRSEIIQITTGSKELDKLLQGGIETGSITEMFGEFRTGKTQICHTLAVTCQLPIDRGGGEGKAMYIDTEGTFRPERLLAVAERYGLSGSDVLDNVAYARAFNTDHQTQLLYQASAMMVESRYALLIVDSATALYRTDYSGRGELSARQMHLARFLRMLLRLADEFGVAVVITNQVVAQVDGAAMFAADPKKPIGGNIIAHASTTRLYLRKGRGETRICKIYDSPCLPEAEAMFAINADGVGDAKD

Compound | inhibition
O=C(O)CC12CC3CC(C1)CC(n1ncc(NCc4ccc(F)cc4)c(Cl)c1=O)(C3)C2 | -1.62%
Cc1nnc(Nc2ccccc2F)s1 | 21.3%
COc1cccc(Nc2nc(N)c([N+](=O)[O-])c(NCc3ccco3)n2)c1 | 1.8%
CCOC(=O)c1ccc(S(=O)(=O)N(CCO)Cc2cc3cc(OC)c(OC)cc3[nH]c2=O)cc1 | -11%
Cn1c(SCC(=O)N/N=C/c2ccc(O)c(O)c2)nc2ccccc21 | -10.2%
CCN(CC)c1ccc(NC(=O)C2CCC(CNc3c(N4CCCC4)c(=O)c3=O)CC2)c(C)c1 (centres undefined) | 15.6%
CNC(=O)c1csc(Cc2c(Cl)sc3ccc(Cl)cc23)n1 | 5.52%
Cc1ccc(N2C(=O)CN=C2Nc2nc(C)cc(C)n2)cc1 | 7.92%
Cc1ccc(-c2csc(-c3cc(C)on3)n2)cc1 | 9.91%
NC(=O)c1ccc(NC(=O)COC(=O)c2ccc([N+](=O)[O-])cc2)cc1 | -14.5%
COc1ccccc1Cn1c(CO)nc2ccccc21 | -28.4%
Fc1ccc(-c2csc(-c3ccc(C4SCCS4)cc3)n2)cc1F | 1.29%
CNC(=S)NNC(=O)c1oc2nc(-c3ccccc3)cc(-c3ccco3)c2c1N | -38.4%
CCC(C)(C)NC(=O)C(c1ccc(O)cc1)N(C(=O)Cn1nnc2ccccc21)c1ccc(NC(C)=O)cc1 (centres undefined) | -8.67%
COC(=O)c1ccc(COc2cc([N+](=O)[O-])cc3cccnc23)cc1 | -2.29%
NS(=O)(=O)c1ccc(NC(=O)COC(=O)c2cc3ccccc3oc2=O)cc1 | 3.3%
O=[N+]([O-])c1ccc2c(c1)C(O)n1nc(-c3ccccc3)nc1S2 (centres undefined) | 0.18%
CC(C)(C)c1ccc(/C=C2\Oc3c(ccc(O)c3CN3CCN(CCO)CC3)C2=O)cc1 | -31.8%
CC(C)(C)n1cnnc1Sc1ccc([N+](=O)[O-])cn1 | 25.8%
CC1(C)CC(=O)C=C(Nc2ccccc2)C1 | 8.69%

Compound | inhibition
Cc1ccc(C)c2c1cc(C)c1nnc(SCC(=O)Nc3cccc(C(=O)O)c3)n12 | 3.44%
CC(=O)OCCOCn1cnn2c(=O)c(Br)c(C)nc12 | 1.73%
O=C1N=C(N2CCc3ccccc3C2)S/C1=C\c1ccc(O)cc1 | -11.2%
O=C(NNC(=O)c1csc(-c2cccnc2)n1)Nc1ccc(Cl)cc1 | -5.17%
O=C1NNC(c2ccccc2)=N/C1=C\c1ccc(Cl)cc1 | -17%
Nc1ccccc1C(=O)NC1CCCCNC1=O (centres undefined) | 11.6%
CN(C)CCCN(Cc1cc2cc3c(cc2[nH]c1=O)OCCO3)C(=O)NC1CCCCC1 | 0.9%
Cc1ccc(C(=O)NNC2=Nc3cc([N+](=O)[O-])ccc3OC2)cc1 | 3.01%
Fc1ccc(Nc2nnns2)cc1 | -7.15%
Nc1c(Cl)cc(S(N)(=O)=O)cc1S(N)(=O)=O | 3.22%
COc1cc(N2C(=O)CC3(CCCC3)CC2=O)cc(OC)c1OC | -3.47%
CN(C)S(=O)(=O)c1ccc(Cl)c(NC(=O)COC(=O)CC(NC(N)=O)c2ccc(Cl)cc2)c1 (centres undefined) | -44.1%
COc1ccc(Cc2nnc(NS(=O)(=O)Cc3ccccc3)s2)cc1 | -0.75%
Cc1ccc2c(c1)nnc1nnc(SCC(=O)O)n12 | 3.89%
COC(=O)c1cc(C(=O)OCC(=O)Nc2cc(C)on2)cc([N+](=O)[O-])c1 | -19.8%
CC(NCc1ccccc1OC1CCCC1)c1ccccc1 (centres undefined) | 15.6%
O=C(Nc1nc2ccc([N+](=O)[O-])cc2s1)c1ccncc1 | 6.33%
O=C(NC1C2CC3CC(C2)CC1C3)c1ccc(N2CCNCC2)c([N+](=O)[O-])c1 (centres undefined) | -5.43%
Cn1c2c(c(=O)n(C)c1=O)C(c1cccc(F)c1)C(C#N)=C(N)O2 (centres undefined) | 1.62%
Cn1nccc1NS(=O)(=O)c1ccc(F)cc1 | -8.74%

Compound | inhibition
Cc1ccc(-c2nc(SCC(=O)Nc3ccccc3OC(F)F)c3c(C)c(C(=O)O)sc3n2)cc1 | -23.3%
COc1ccc(NC(=O)CSc2ncnc3[nH]ncc23)cc1 | -5.26%
COc1ccc(Cl)cc1S(=O)(=O)N1CCC(O)(c2ccc(Cl)cc2)CC1 | 10.6%
Cc1nc(-c2ccc(Cl)cc2)sc1C1(C)CC(c2ccc(Br)cc2)=NO1 (centres undefined) | -6.72%
CCCN(CCC)S(=O)(=O)c1ccc(C(=O)N2CC3CCC(CC3)C2)cc1 | 4.87%
O=C(O)COCC(=O)NCc1csc2ccc(Cl)cc12 | 15%
CCOc1ccc(C2NC(=S)NC3=C2CCc2ccccc23)cc1 (centres undefined) | 5.83%
COc1ccc(CCNC2=CC(=O)CC(C)(C)C2)cc1 | 3.57%
CCC(CC)c1nnc(NC(=O)c2nn(C)c(=O)c3ccccc23)s1 | 6.66%
COc1ccc(CCNC2=C(Cl)C(=O)N(Cc3ccccc3)C2=O)cc1OC | 8.51%
CCn1c(SCC(=O)N/N=C/c2ccccc2OCC(=O)O)nnc1-c1ccc(C(C)(C)C)cc1 | 8.66%
CCOC(=O)c1cc(C)nc(S(C)(=O)=O)c1C#N | 16%
Cc1ncn2cc(-c3ccc(Cl)cc3Cl)[nH]c(=O)c12 | -9.91%
O=[N+]([O-])C(=c1ccc2c(c1)N1C3=C(CCCC3)CC3CCCCC31N=2)[N+](=O)[O-] (centres undefined) | -20.4%
CCC(C)(NC(=O)c1ccccn1)C(=O)NC1CCCCC1 (centres undefined) | 14.2%
Nc1ccccc1SC(C[N+](=O)[O-])c1ccccc1 (centres undefined) | 14.8%
CCSC1=NCCN1C(=O)c1ccc(S(=O)(=O)N(CC)CC)cc1 | 40.5% (active)
CCCSc1ncccc1C(=O)O | 14.8%
CC1(C)C2CC[C@]3(C)C(CC=C4[C@@H]5C[C@@](C)(CO)CC[C@]5(C(=O)O)CC[C@]43C)[C@@]2(C)CC[C@@H]1O (some centres undefined) | 6.09%

— PubChem BioAssay AID1385 (PCMD, 2008)
